Compound activity deposited in PubChem by several laboratories.
Tb MetRS inh: blocks T. brucei methionyl-tRNA synthetase activity | purified T. brucei MetRS, ATP depletion, Kinase-Glo luminescence | actives 0.4% (n = 360,000) | inhibition, % at 11.9 µM;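 active = inhibition above a per-plate cutoff of the control wells' mean inhibition plus 3 SD, cut at about 5.5% in these data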;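 note: 0% = DMSO wells median and 100% = median of wells with control inhibitor compound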
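Material: parasite MetRS enzyme / Replication: singlicate, one well per compound / Signal: luminescence of leftover ATP / Schedule: 2 h aminoacylation at 25 °C after 15 min preincubation / Medium: HEPES-MgCl2-KCl buffer plus DTT, spermine, BSA, pyrophosphatase / Doses: 11.9 µM single point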
PREPL inh: inhibits the human prolyl oligopeptidase-like enzyme; Q4J6C6; recombinant PREPL, fluorescence polarization activity-based probe; inhibition, % at 5.96 µM; actives 0.68% (n = 320,000); in the data active = inhibition above about 43%;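 note: 0% = enzyme with DMSO and 100% = wells lacking enzyme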
E coli Lon inh: inhibits E. coli Lon protease; actives 0.42% (n = 360,000); P0A9M0; inhibition, % at 7.94 µM; purified E. coli Lon protease, fluorescence polarization; in the data active = inhibition above about 13%, passing the limit was not always enough;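 note: 0% = enzyme with probe and DMSO and 100% = no enzyme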
Target sequence (P0A9M0 whole entry, looked up): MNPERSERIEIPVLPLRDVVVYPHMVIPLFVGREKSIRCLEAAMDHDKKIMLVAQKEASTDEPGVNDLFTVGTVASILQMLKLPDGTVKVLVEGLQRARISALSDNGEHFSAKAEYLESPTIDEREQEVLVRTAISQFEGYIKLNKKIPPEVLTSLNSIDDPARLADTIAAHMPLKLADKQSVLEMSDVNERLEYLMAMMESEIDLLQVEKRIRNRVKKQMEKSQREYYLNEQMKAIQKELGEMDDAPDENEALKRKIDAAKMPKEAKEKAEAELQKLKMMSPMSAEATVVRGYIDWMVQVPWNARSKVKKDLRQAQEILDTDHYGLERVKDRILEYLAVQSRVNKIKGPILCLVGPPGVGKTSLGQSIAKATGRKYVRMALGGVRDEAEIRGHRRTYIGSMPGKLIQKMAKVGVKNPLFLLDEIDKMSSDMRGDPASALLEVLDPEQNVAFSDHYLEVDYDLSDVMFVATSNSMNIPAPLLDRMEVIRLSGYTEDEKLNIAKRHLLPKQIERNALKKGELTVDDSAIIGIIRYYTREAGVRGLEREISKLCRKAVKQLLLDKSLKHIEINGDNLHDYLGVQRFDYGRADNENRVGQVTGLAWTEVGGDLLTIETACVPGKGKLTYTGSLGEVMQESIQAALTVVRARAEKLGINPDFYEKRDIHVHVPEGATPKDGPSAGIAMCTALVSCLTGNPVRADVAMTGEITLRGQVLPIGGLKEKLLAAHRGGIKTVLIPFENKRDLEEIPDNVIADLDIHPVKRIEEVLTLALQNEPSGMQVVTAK
SKN-1 inh: blocks SKN-1 activity in C. elegans | C. elegans VP596 Pgst-4::GFP/RFP ratio, acrylamide-induced, 24 h | inhibition, % at 21.8 µM | actives 0.49% (n = 360,000);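 active = interference check ratio from 0.5 to 1.5 plus GFP to RFP signal ratio inhibition reaching or exceeding a fixed threshold, cut at about 30% in these data, passing the limit was not always enough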
MT1-MMP act inh: MT1-MMP (human) activation inhibition. actives 0.061% (n = 360,000). P50281. AID 651647. GFP/RFP ratio change, % at 20 µM. HT1080 RFP-PRO-GFP cells, GFP/RFP ratio fluorescence, overnight; percent of plate control window, DMSO zero;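 active = GFP/RFP ratio change of at least 30% with cell ATP level not reduced by more than half and red fluorescence within 50% of control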
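Assay system: RFP-PRO-GFP reporter HT1080 cells; read-out basis: GFP/RFP fluorescence ratio; benchmarks: DMSO wells and RFP-L50D-GFP cells; doses: 20 µM single dose, 1% DMSO; schedule: overnight cell settling, then overnight compound exposure, 37 °C, 5% CO2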
hiPSC survival: increases survival of single human iPS cells; hiPSC single-cell survival, ATPlite luminescence; 100% = ROCK inhibitor wells, 0% = DMSO; survival enhancement, % at 20 µM; actives 0.044% (n = 360,000); AID 602274; in the data active = survival enhancement above about 18%;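 note: cells exposed to compounds for 16 hours before the ATP read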
The depositor's hits bear a star; / = no result shown. Only some compounds are listed: those with a hit (about 1.8% of all), similar ones and a draw of the others.

SMILES | Tb MetRS inh | PREPL inh | E coli Lon inh | SKN-1 inh | MT1-MMP act inh | hiPSC survival
Cc1cccc(NC(=O)COC(=O)c2cccc3c2C(=O)c2ccccc2C3=O)c1C | -0.6 | 59.1* | 5.2 | 12.4 | 5.1 | -1.3
CC(C)C[C@@H](CNCC(=O)[C@H](Cc1c[nH]c2ccccc12)NC(=O)c1[nH]cnc1C(=O)N[C@@H](C)CN)NC(=O)c1nc[nH]c1C(=O)N[C@@H](CC(=O)O)C(=O)O | 10.9* | / | -11.4 | 0.1 | -0.6 | 1.6
FC(F)(F)c1cccc(-c2nc(-c3ccncc3)no2)c1 | -0.8 | / | 6.5 | 50.1* | 0.5 | -0.2
COc1ccc(/C=C2\CCCc3c2nc2ccccc2c3C(=O)O)cc1OC | / | 2.8 | / | / | / | /
Cc1c(NC(=O)CSc2ccc3c(c2)OCCO3)c(=O)n(-c2ccccc2)n1C | 0.7 | -1.2 | 7.8 | 44.0* | 0.4 | -1.2
CN(CC(=O)Nc1ccc(F)cc1)CC(=O)Nc1ccc(F)c(F)c1F | -0.6 | -12.6 | 1.0 | -8.1 | 1.9 | -0.4
CNC(=O)c1ccc2snnc2c1 | 0.0 | 0.1 | -2.3 | 9.9 | -0.3 | 3.0
CCN(CC)c1ccc(C(=S)N2CCN(c3ccccc3)CC2)cc1 | -0.6 | 14.0 | -1.5 | 32.3* | -4.2 | -0.7
N#CCc1nn(-c2ccccc2)c(N)c1C#N | 0.0 | 6.1 | -6.1 | 0.4 | -2.0 | 3.0
Clc1ccc2nc(N3CCCCC3)sc2c1 | 1.0 | -8.2 | -14.1 | 57.3* | 3.2 | -1.9
COc1ccc(/C=C(\C#N)C(=O)NC2CCS(=O)(=O)C2)cc1OC (centres undefined) | -0.5 | 13.5 | -3.6 | -1.8 | 1.0 | 0.6
Cc1cc(C(=O)Cn2nnc(-c3ccc(Cl)cc3)n2)c(C)n1-c1ccccc1 | 0.1 | -0.8 | -2.9 | 1.2 | 4.1 | 0.3
CC(C)OC(=O)CSc1nnnn1-c1ccc2c(c1)OCCO2 | -0.1 | 7.7 | 0.3 | 45.1* | 1.8 | 1.9
CCc1c(C)nc2[nH]nc(NC(=O)C(F)(F)F)n2c1=O | -0.4 | 10.7 | -1.2 | 18.9 | -1.6 | 0.3
Cc1ccc(-n2c(C)cc(C(=O)CN3CCOCC3)c2C)cc1C | 0.2 | 0.9 | 0.8 | 7.7 | 1.6 | 2.9
O=[N+]([O-])c1ccc(S(=O)(=O)N2CCN(c3ccnc4cc(Cl)ccc34)CC2)cc1 | -0.3 | -8.3 | -1.0 | -3.3 | 0.2 | 0.2
CCCNCc1cc(Cl)c(OCC)c(Cl)c1 | -1.3 | -13.5 | 5.8 | 41.5* | / | -1.2
O=C(Nc1ccccc1Oc1ccccc1)c1cccs1 | -0.2 | 10.1 | -8.7 | 41.9* | -1.1 | -0.5
COc1ccc(SCC(=O)Nc2ccccc2Cl)cc1 | -0.3 | -8.2 | 1.8 | 6.2 | -2.1 | -0.2
Fc1ccc(-c2csc(Nc3ccccn3)n2)c(F)c1 | 1.1 | 9.1 | 0.2 | 60.1* | -1.2 | -0.7
CC(=O)c1cc(Cc2csc(C(C)=O)c2)cs1 | -0.9 | 52.7* | -3.1 | -4.6 | -1.1 | 3.2
Cc1cc(C)n(Cc2ccc(C(=O)NCc3ccco3)o2)n1 | -0.7 | 11.0 | 10.5 | 35.8* | 0.5 | 2.7
N=c1n(CCN2CCCCC2)c2ccccc2n1CC(=O)c1ccc(Cl)c(Cl)c1 | -1.0 | 43.2* | 3.5 | -1.1 | -1.6 | -0.3
O=C(CSc1nnc(CNc2ccc(F)cc2)n1Cc1ccco1)N1CCOCC1 | -0.3 | 7.8 | 5.7 | 0.4 | -3.0 | -3.1
COC(=O)c1ccc2nc(C3CCCCC3)c(Cc3ccc(C)cc3)n2c1 | -0.6 | / | -13.4 | 5.7 | -8.3 | 0.9
SMILES | Tb MetRS inh | PREPL inh | E coli Lon inh | SKN-1 inh | MT1-MMP act inh | hiPSC survival
O=C(Nc1nc(-c2cc(F)ccc2F)cs1)c1ccccn1 | -0.3 | -2.9 | 2.1 | 37.5* | 2.3 | -0.6
CCc1noc(C)c1C(=O)Nc1nc(-c2ccc(NC(C)=O)cc2)cs1 | -0.4 | 3.9 | -9.4 | 0.4 | 6.9 | 0.2
Cc1cccc(Cc2c(C)nc3c(C(=O)NCc4ccco4)cnn3c2C)c1 | 0.5 | -6.9 | -4.5 | 13.8 | -5.0 | 18.6*
CC(=O)N(/N=C1\Sc2ccccc2C1=O)c1ccc(C)cc1C | -0.6 | -8.9 | 0.5 | 42.6* | 14.8 | -5.2
Oc1cccc(/C=C/c2ccc3cccc(O)c3n2)c1 | -0.4 | -7.5 | 0.4 | 45.9* | 3.4 | -0.2
O=C(c1cc(Cl)cc(Cl)c1)N1CCC(=O)N([C@H](COCc2ccccc2)Cc2ccccc2)CC1 | -0.2 | / | -6.9 | 8.8 | -6.8 | -1.1
CCN(CC)c1ccc2cc(C(N)=O)c(=N)oc2c1 | 0.5 | 16.6 | -91.5 | -81.2 | -108.3 | 0.0
CC(=O)N1CCN(c2ccccc2NC(=O)c2ccco2)CC1 | -0.1 | 20.3 | 6.3 | 15.2 | -1.8 | -0.3
CC1=CC2=C(OC1N(C)C)c1cccc3cccc(c13)C2=O (centres undefined) | -0.4 | 17.2 | 64.1* | 26.9 | -40.3 | -0.2
O=C(O)c1ccc2c(c1)[C@@H]1C=CC[C@@H]1[C@H](c1ccccn1)N2 | 1.1 | 13.8 | 16.8 | 43.8* | -4.0 | 4.8
Cc1ccc(Cl)c(N/C=C/C(=O)c2ccccc2)c1 | 0.2 | 8.5 | -2.8 | 50.6* | -6.0 | 0.2
C=CC[n+]1c(-c2ccc(OC)c(OC)c2)csc1NNC(=O)Nc1ccccc1 | -0.2 | 16.3 | -24.6 | 6.4 | -40.1 | 4.9
C=CCNC(=O)C1=NOC(CNC(=O)c2c(-c3ccccc3Cl)noc2C)C1 (centres undefined) | -0.5 | 15.9 | -2.6 | 7.2 | 0.1 | -0.8
CC(C)NC(=O)COC(=O)CNC(=O)c1cc(Cl)cc([N+](=O)[O-])c1 | 0.1 | -4.9 | -0.7 | 3.6 | 2.4 | 0.3
COc1cccc2c(=O)c(SC(F)(F)C(F)C(F)(F)F)c(C)[nH]c12 (centres undefined) | -1.5 | 0.6 | -3.8 | -12.2 | -0.9 | 1.6
CC(=O)C1(O)CCC2C3CC(C)C4=CC(=O)CCC4(C)C3CCC21C (centres undefined) | 0.5 | / | -4.7 | 10.6 | 0.3 | 2.3
C=CCn1c(C)nnc1SCC(=O)Nc1oc(C)c2c(C)n[nH]c(=O)c12 | -0.5 | 8.1 | -18.0 | -6.7 | 4.5 | -0.4
COc1ccc(C)cc1Nc1n[n+](-c2ccccc2)c(-c2ccc(SC)cc2)s1 | -0.4 | 20.1 | -8.3 | 14.0 | 5.0 | -1.1
CCc1cccc(C)c1NC(=S)NCc1ccc2c(c1)cc(C)n2C | -0.6 | 13.2 | 11.8 | 97.3* | 50.1 | -1.9
CC1(c2nnnn2-c2ccc3c(c2)OCCO3)CCC(=O)N1C1CC1 (centres undefined) | -0.5 | / | -2.8 | -4.6 | 3.5 | 0.7
COc1ccc(S(=O)(=O)N2CCOCC2)c(Cl)c1Cl | 0.1 | -4.8 | -1.4 | 17.7 | -3.5 | 4.3
